{"data": "Experimental data gathered from unrelated publications", "observed": "cell growth or viability", "note": "Protocols differ between the studies behind these lines. pEC50, pIC50: −log10 of the molar value."}
{"Compound": "Nc1cccc2c1C(=O)N(C1CCC(=O)NC1=O)C2=O (stereo not shown)", "cell line": "OCI-Ly10", "test": "CCK-8", "conditions": "7 days", "measurement": "pIC50", "value": 6.44}
{"Compound": "C#CCOc1ccc2oc(-c3ccc(OC)cc3)c(C(=O)OCC)c2c1CN1CCCCC1", "cell line": "J774.A1", "test": "resazurin", "measurement": "pIC50", "value": 5.09}
{"Compound": "C[C@H]1CN(C)CCCN1c1nccc(-c2noc([C@@]3(C)CCCc4sc(N)c(C#N)c43)n2)n1", "cell line": "NCI-H727", "conditions": "5 days", "measurement": "pEC50", "value": "< 6.00"}
{"Compound": "O=c1cc(OCc2cc(-c3ccccc3)no2)c2ccccc2o1", "cell line": "DND41", "test": "MTS", "conditions": "72 h", "measurement": "pIC50", "value": "< 4.00"}
{"Compound": "C#CCNC(=O)c1c(-c2ccc(OC)cc2)oc2ccc(O)c(CN3CCCCC3)c12", "cell line": "J774.A1", "test": "resazurin", "conditions": "18 h", "measurement": "pIC50", "value": 4.56}
{"Compound": "C[C@H](Oc1nccc(-c2noc3c2CCC[C@@]32CCCc3sc(N)c(C#N)c32)n1)[C@@H]1CCCN1C", "cell line": "NCI-H727", "conditions": "5 days", "measurement": "pEC50", "value": 6.96}
{"Compound": "N/C(=N\\O)c1ccc(-c2cc(CNc3cccc4cccnc34)on2)cc1", "cell line": "DND41", "test": "MTS", "conditions": "72 h", "measurement": "pIC50", "value": 5.64}
{"Compound": "Cc1nc(Nc2ncc(C(=O)Nc3c(C)cccc3Cl)s2)cc(N2CC[C@H](O)C2)n1", "cell line": "JeKo-1", "test": "ATP luminescence", "conditions": "72 h", "measurement": "pIC50", "value": "< 5.00"}
{"Compound": "O=c1cc(OCc2cc(-c3ccc(C(F)(F)F)cc3)no2)c2ccccc2o1", "cell line": "DND41", "test": "MTS", "conditions": "72 h", "measurement": "pIC50", "value": "< 4.00"}
{"Compound": "C[C@H]1CNCCCN1c1nccc(-c2noc3c2CCC[C@@]32CCCc3sc(N)c(C#N)c32)n1", "cell line": "NCI-H727", "conditions": "5 days", "measurement": "pEC50", "value": 6.40}
{"Compound": "FC(F)(F)c1cc(OCc2cc(-c3ccc(Cl)cc3Cl)no2)c2ccccc2n1", "cell line": "DND41", "test": "MTS", "conditions": "72 h", "measurement": "pIC50", "value": "< 4.00"}
{"Compound": "C[C@H]1CNCCN1c1nccc(-c2onc3c2CCC[C@@]32CCCc3sc(N)c(C#N)c32)n1", "cell line": "NCI-H727", "conditions": "5 days", "measurement": "pEC50", "value": 6.39}
{"Compound": "CCOc1ccc(C(=O)CC(SCc2ccc(Cl)cc2)C(=O)OC)cc1 (stereo not shown)", "cell line": "WM 266-4", "test": "MTT", "conditions": "48 h", "measurement": "pEC50", "value": 4.68}
